Results as given in ChEMBL document CHEMBL2176968, “Identification of less lipophilic riminophenazine derivatives for the treatment of drug-resistant tuberculosis” (J Med Chem, 2012).
In brackets after ≈: the same amount, converted by molar mass.

Legend:
Vero = assay: Cytotoxicity against african green monkey Vero cells after 48 hrs by MTT assay; type: cell-based; conditions: Chlorocebus sabaeus
Method in brief: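 Vero cells were exposed to compound. The IC50 was taken as the concentration inhibiting 50% of growth relative to an untreated control.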

[1] = test system: Mycobacterium tuberculosis; assay: Antimycobacterial activity against Mycobacterium tuberculosis H37Rv ATCC 27294 after 7 days by microplate Alamar blue assay; type: functional; conditions: H37Rv ATCC 27294, 168 h
Method in brief: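 Run in 96-well plates against M. tuberculosis H37Rv using the Alamar Blue read-out. The MIC was taken as the lowest concentration giving >90% growth inhibition.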

[2] = Selectivity index, ratio of IC50 for african green monkey Vero cells to MIC for Mycobacterium tuberculosis H37Rv ATCC 27294; type: functional
Mus musculus = assay: Acute toxicity in mouse assessed as survival at 500 mg/kg, po measured for 7 days; type: organism-based; design: dose 500 mg/kg, route oral; conditions: in vivo, 168 h
Method in brief: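 Mice given one oral dose of 500 mg/kg, then observed for 7 days. The number of surviving mice was recorded.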

| SMILES | IC50 (Vero) | MIC [1] | Selectivity Index [2] | Activity (Mus musculus) |
| --- | --- | --- | --- | --- |
| FC(F)(F)Oc1ccc(-n2c3c/c(=N\CCN4CCOCC4)c(Nc4cccnc4)cc-3nc3ccccc32)cc1 | 16.1 µg/mL (≈ 28.8 µM) | 0.125 µg/mL (≈ 0.223 µM) | 129 | – |
| COc1ncccc1Nc1cc2nc3ccccc3n(-c3ccc(C(F)(F)F)cc3)c-2c/c1=N\C(C)C | > 64 µg/mL | 0.029 µg/mL (≈ 0.0576 µM) | 2207 | Non-toxic |
| COc1ncccc1Nc1cc2nc3ccccc3n(-c3ccc(Cl)cc3)c-2c/c1=N\C(C)C | > 64 µg/mL | 0.03 µg/mL (≈ 0.0638 µM) | 2133 | – |
| COC1CCC(/N=c2\cc3n(-c4ccc(C(F)(F)F)cc4)c4ccccc4nc-3cc2Nc2ccc(C)nc2)CC1 (stereo not drawn) | 33.4 µg/mL (≈ 60 µM) | 0.016 µg/mL (≈ 0.0287 µM) | 2089 | – |
| COc1ncccc1Nc1cc2nc3ccccc3n(-c3ccc(Br)cc3)c-2c/c1=N\C1CCC(OC)CC1 (stereo not drawn) | > 64 µg/mL | 0.031 µg/mL (≈ 0.053 µM) | 2065 | Non-toxic |
| COC1CCC(/N=c2\cc3n(-c4ccc(OC(F)(F)F)cc4)c4ccccc4nc-3cc2Nc2cccnc2)CC1 (stereo not drawn) | 4.52 µg/mL (≈ 8.08 µM) | 0.03 µg/mL (≈ 0.0536 µM) | 151 | – |
| Cc1ccc(Nc2cc3nc4ccccc4n(-c4ccc(F)cc4)c-3c/c2=N\C(C)C)cn1 | 7.88 µg/mL (≈ 18 µM) | 0.06 µg/mL (≈ 0.137 µM) | 131 | – |
| CC(C)/N=c1\cc2n(-c3ccc(F)cc3)c3ccccc3nc-2cc1Nc1cccnc1 | 6.25 µg/mL (≈ 14.8 µM) | 0.03 µg/mL (≈ 0.0708 µM) | 208 | – |
| COc1ncccc1Nc1cc2nc3ccccc3n(-c3ccc(Br)cc3)c-2c/c1=N\C(C)C | > 64 µg/mL | 0.049 µg/mL (≈ 0.0953 µM) | 1306 | – |
| Cc1ccc(Nc2cc3nc4ccccc4n(-c4ccc(Cl)cc4)c-3c/c2=N\C2CCOCC2)cn1 | 9.73 µg/mL (≈ 19.6 µM) | 0.03 µg/mL (≈ 0.0605 µM) | 324 | – |
| Clc1ccc(-n2c3c/c(=N\C4CCOCC4)c(Nc4cncc(Br)c4)cc-3nc3ccccc32)cc1 | > 64 µg/mL | 0.036 µg/mL (≈ 0.0642 µM) | 1778 | – |
| COC1CCC(/N=c2\cc3n(-c4ccc(C(F)(F)F)cc4)c4ccccc4nc-3cc2Nc2cccnc2C)CC1 (stereo not drawn) | > 64 µg/mL | 0.011 µg/mL (≈ 0.0197 µM) | 5818 | – |
| COc1ncccc1Nc1cc2nc3ccccc3n(-c3ccc(F)cc3)c-2c/c1=N\C1CCOCC1 | > 64 µg/mL | 0.039 µg/mL (≈ 0.0787 µM) | 1641 | – |
| COc1ncccc1Nc1cc2nc3ccccc3n(-c3ccc(OC(F)(F)F)cc3)c-2c/c1=N\C1CCOCC1 | > 64 µg/mL | 0.016 µg/mL (≈ 0.0285 µM) | 4000 | – |
| CC(C)/N=c1\cc2n(-c3ccc(Br)cc3)c3ccccc3nc-2cc1Nc1cccnc1 | 2.3 µg/mL (≈ 4.75 µM) | 0.02 µg/mL (≈ 0.0413 µM) | 115 | – |
| Cc1ccc(Nc2cc3nc4ccccc4n(-c4ccc(F)cc4)c-3c/c2=N\C2CCOCC2)cn1 | 14 µg/mL (≈ 29.3 µM) | 0.125 µg/mL (≈ 0.261 µM) | 112 | – |
| CC(C)CN1CCC(/N=c2\cc3n(-c4ccc(F)cc4)c4ccccc4nc-3cc2Nc2cccnc2)CC1 | 30.3 µg/mL (≈ 58.1 µM) | 0.125 µg/mL (≈ 0.24 µM) | 242 | – |
| COC1CCC(/N=c2\cc3n(-c4ccc(Br)cc4)c4ccccc4nc-3cc2Nc2ccc(C)nc2)CC1 (stereo not drawn) | 39.7 µg/mL (≈ 69.8 µM) | 0.097 µg/mL (≈ 0.171 µM) | 409 | – |
| Cc1ccc(Nc2cc3nc4ccccc4n(-c4ccc(Cl)cc4)c-3c/c2=N\C(C)C)cn1 | 7.09 µg/mL (≈ 15.6 µM) | 0.06 µg/mL (≈ 0.132 µM) | 118 | – |
| Cc1ccc(Nc2cc3nc4ccccc4n(-c4ccc(Br)cc4)c-3c/c2=N\C(C)C)cn1 | 3.12 µg/mL (≈ 6.26 µM) | 0.049 µg/mL (≈ 0.0983 µM) | 64 | – |
| CSc1ccc(-n2c3c/c(=N\C(C)C)c(Nc4cccnc4)cc-3nc3ccccc32)cc1 | 1.83 µg/mL (≈ 4.05 µM) | 0.05 µg/mL (≈ 0.111 µM) | 37 | – |
| CN1CCC(/N=c2\cc3n(-c4ccc(F)cc4)c4ccccc4nc-3cc2Nc2cccnc2)CC1 | 6.44 µg/mL (≈ 13.5 µM) | 0.25 µg/mL (≈ 0.522 µM) | 26 | – |
| Cc1ccc(Nc2cc3nc4ccccc4n(-c4ccc(Br)cc4)c-3c/c2=N\C2CCOCC2)cn1 | 21.7 µg/mL (≈ 40.2 µM) | 0.044 µg/mL (≈ 0.0814 µM) | 493 | – |
| COc1ncccc1Nc1cc2nc3ccccc3n(-c3ccc(OC(F)(F)F)cc3)c-2c/c1=N\C(C)C | > 64 µg/mL | 0.028 µg/mL (≈ 0.0539 µM) | 2286 | – |
| FC(F)(F)c1ccc(-n2c3c/c(=N\C4CCOCC4)c(Nc4cccnc4)cc-3nc3ccccc32)cc1 | > 64 µg/mL | 0.125 µg/mL (≈ 0.242 µM) | 512 | – |
| CN1CCC(/N=c2\cc3n(-c4ccc(OC(F)(F)F)cc4)c4ccccc4nc-3cc2Nc2cccnc2)CC1 | 4.48 µg/mL (≈ 8.23 µM) | 0.25 µg/mL (≈ 0.459 µM) | 18 | – |
| CN1CCC(/N=c2\cc3n(-c4ccc(C(F)(F)F)cc4)c4ccccc4nc-3cc2Nc2cccnc2)CC1 | 10.4 µg/mL (≈ 19.6 µM) | 0.125 µg/mL (≈ 0.236 µM) | 83 | – |
